In ChEMBL document CHEMBL4184236, “Design, synthesis and biological evaluation of matrine derivatives as potential anticancer agents” (Bioorg Med Chem Lett, 2018):
pIC50: −log10 of the molar value.

Assays:
Type in all cases: functional, cell-based
SMMC-7721 = experiment: Anticancer activity against human SMMC7721 cells assessed as reduction in cell viability incubated for 48 hrs MTT assay; conditions: SMMC-7721, 48 h
Outline: (§1)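 MTT assay on human hepatocarcinoma SMMC-7721, lung carcinoma A549 and nasopharyngeal carcinoma CNE2 cells, with matrine as comparator and cisplatin as positive control. IC50 is the concentration that lowers optical density of treated cells by 50% versus untreated cells, given as the mean ± SD of three experiments.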

A549 = experiment: Anticancer activity against human A549 cells assessed as reduction in cell viability incubated for 48 hrs MTT assay; conditions: A549, 48 h; outline: as §1
CNE-2 = experiment: Anticancer activity against human CNE2 cells assessed as reduction in cell viability incubated for 48 hrs MTT assay; conditions: CNE-2, 48 h; outline: as §1

## O=C1/C(=C/c2cn(Cc3ccc4ccccc4c3)c3ccccc23)CC[C@@H]2[C@H]3CCCN4CCC[C@@H](CN12)[C@@H]34
SMMC-7721
  pIC50: 5.25
A549
  pIC50: 5.07
CNE-2
  pIC50: 5.34

## COc1ccc2c(/C=C3\CC[C@@H]4[C@H]5CCCN6CCC[C@@H](CN4C3=O)[C@@H]56)cn(Cc3ccc4ccccc4c3)c2c1
SMMC-7721
  pIC50: 5.04
A549
  pIC50: 4.88
CNE-2
  pIC50: 5.27

## O=C1/C(=C/c2cn(Cc3ccc4ccccc4c3)c3ccc(Br)cc23)CC[C@@H]2[C@H]3CCCN4CCC[C@@H](CN12)[C@@H]34
SMMC-7721
  pIC50: 5.06
A549
  pIC50: 5.01
CNE-2
  pIC50: 4.90

## O=C1/C(=C/c2cccn2Cc2ccc(Br)cc2)CC[C@@H]2[C@H]3CCCN4CCC[C@@H](CN12)[C@@H]34
SMMC-7721
  pIC50: 4.75
A549
  pIC50: 4.64
CNE-2
  pIC50: 4.75

## O=C1/C(=C/c2cn(Cc3cccc(Cl)c3)c3ccc(Br)cc23)CC[C@@H]2[C@H]3CCCN4CCC[C@@H](CN12)[C@@H]34
SMMC-7721
  pIC50: 5.01
A549
  pIC50: 4.77
CNE-2
  pIC50: 5.07

## O=C1/C(=C/c2cccn2Cc2ccccc2Br)CC[C@@H]2[C@H]3CCCN4CCC[C@@H](CN12)[C@@H]34
SMMC-7721
  pIC50: 4.82
A549
  pIC50: 4.92
CNE-2
  pIC50: 4.76

## CC(C)(C)c1ccc(Cn2cccc2/C=C2\CC[C@@H]3[C@H]4CCCN5CCC[C@@H](CN3C2=O)[C@@H]45)cc1
SMMC-7721
  pIC50: 4.80
A549
  pIC50: 4.80
CNE-2
  pIC50: 4.86

## Cc1ccc2c(c1)c(/C=C1\CC[C@@H]3[C@H]4CCCN5CCC[C@@H](CN3C1=O)[C@@H]45)cn2Cc1ccc2ccccc2c1
SMMC-7721
  pIC50: 5.49
A549
  pIC50: 5.30
CNE-2
  pIC50: 5.45

## O=C1/C(=C/c2cn(Cc3ccc(OC(F)(F)F)cc3)c3ccc(Br)cc23)CC[C@@H]2[C@H]3CCCN4CCC[C@@H](CN12)[C@@H]34
SMMC-7721
  pIC50: 4.94
A549
  pIC50: 5.04
CNE-2
  pIC50: 5.22

## O=C1/C(=C/c2cccn2Cc2cccc(Br)c2)CC[C@@H]2[C@H]3CCCN4CCC[C@@H](CN12)[C@@H]34
SMMC-7721
  pIC50: 4.79
A549
  pIC50: 4.86
CNE-2
  pIC50: 4.82

## Cc1ccc(Cn2cccc2/C=C2\CC[C@@H]3[C@H]4CCCN5CCC[C@@H](CN3C2=O)[C@@H]45)cc1
SMMC-7721
  pIC50: 4.55
A549
  pIC50: 4.61
CNE-2
  pIC50: 4.66

## O=C1/C(=C/c2ccc3c(ccn3Cc3ccc4ccccc4c3)c2)CC[C@@H]2[C@H]3CCCN4CCC[C@@H](CN12)[C@@H]34
SMMC-7721
  pIC50: 4.57
A549
  pIC50: 4.52
CNE-2
  pIC50: 4.84

## Cc1ccccc1Cn1cccc1/C=C1\CC[C@@H]2[C@H]3CCCN4CCC[C@@H](CN2C1=O)[C@@H]34
SMMC-7721
  pIC50: 4.65
A549
  pIC50: 4.53
CNE-2
  pIC50: 4.55

## COc1ccc2c(c1)c(/C=C1\CC[C@@H]3[C@H]4CCCN5CCC[C@@H](CN3C1=O)[C@@H]45)cn2Cc1ccc(Cl)cc1
SMMC-7721
  pIC50: 5.25
A549
  pIC50: 5.15
CNE-2
  pIC50: 5.33

## O=C1/C(=C/c2cn(Cc3ccc(OC(F)(F)F)cc3)c3ccccc23)CC[C@@H]2[C@H]3CCCN4CCC[C@@H](CN12)[C@@H]34
SMMC-7721
  pIC50: 5.17
A549
  pIC50: 5.15
CNE-2
  pIC50: 5.18

## O=C1/C(=C/c2cccn2Cc2cccc(Cl)c2)CC[C@@H]2[C@H]3CCCN4CCC[C@@H](CN12)[C@@H]34
SMMC-7721
  pIC50: 4.68
A549
  pIC50: 4.65
CNE-2
  pIC50: 4.79

## O=C1/C(=C/c2cn(Cc3ccccc3Cl)c3ccccc23)CC[C@@H]2[C@H]3CCCN4CCC[C@@H](CN12)[C@@H]34
SMMC-7721
  pIC50: 4.76
A549
  pIC50: 4.74
CNE-2
  pIC50: 4.76

## O=C1/C(=C/c2cccn2Cc2ccc(OCc3ccccc3)cc2)CC[C@@H]2[C@H]3CCCN4CCC[C@@H](CN12)[C@@H]34
SMMC-7721
  pIC50: 4.89
A549
  pIC50: 4.88
CNE-2
  pIC50: 4.96

## O=C1/C(=C/c2cn(Cc3ccc(OCc4ccccc4)cc3)c3ccccc23)CC[C@@H]2[C@H]3CCCN4CCC[C@@H](CN12)[C@@H]34
SMMC-7721
  pIC50: 5.01
A549
  pIC50: 4.90
CNE-2
  pIC50: 4.93

## COc1ccc2c(/C=C3\CC[C@@H]4[C@H]5CCCN6CCC[C@@H](CN4C3=O)[C@@H]56)cn(Cc3ccc(Cl)cc3)c2c1
SMMC-7721
  pIC50: 5.06
A549
  pIC50: 5.00
CNE-2
  pIC50: 5.16

## O=C1/C(=C/c2cn(Cc3ccc(Cl)cc3)c3ccccc23)CC[C@@H]2[C@H]3CCCN4CCC[C@@H](CN12)[C@@H]34
SMMC-7721
  pIC50: 4.95
A549
  pIC50: 4.92
CNE-2
  pIC50: 4.96

## Cn1cccc1/C=C1\CC[C@@H]2[C@H]3CCCN4CCC[C@@H](CN2C1=O)[C@@H]34
SMMC-7721
  pIC50: < 4.00
A549
  pIC50: < 4.00
CNE-2
  pIC50: < 4.00

## Cc1ccccc1Cn1cc(/C=C2\CC[C@@H]3[C@H]4CCCN5CCC[C@@H](CN3C2=O)[C@@H]45)c2ccccc21
SMMC-7721
  pIC50: 4.92
A549
  pIC50: 4.92
CNE-2
  pIC50: 4.97

## COc1ccc(Cn2cc(/C=C3\CC[C@@H]4[C@H]5CCCN6CCC[C@@H](CN4C3=O)[C@@H]56)c3ccccc32)cc1
SMMC-7721
  pIC50: 5.10
A549
  pIC50: 4.95
CNE-2
  pIC50: 5.07

## Cc1cc(C)cc(Cn2cccc2/C=C2\CC[C@@H]3[C@H]4CCCN5CCC[C@@H](CN3C2=O)[C@@H]45)c1
SMMC-7721
  pIC50: 4.31
A549
  pIC50: < 4.30
CNE-2
  pIC50: 4.49

## CC(C)(C)c1ccc(Cn2cc(/C=C3\CC[C@@H]4[C@H]5CCCN6CCC[C@@H](CN4C3=O)[C@@H]56)c3ccccc32)cc1
SMMC-7721
  pIC50: 5.02
A549
  pIC50: 5.01
CNE-2
  pIC50: 5.11

## COc1ccc(Br)c(Cn2cccc2/C=C2\CC[C@@H]3[C@H]4CCCN5CCC[C@@H](CN3C2=O)[C@@H]45)c1
SMMC-7721
  pIC50: 4.91
A549
  pIC50: 4.84
CNE-2
  pIC50: 4.94

## CC(C)(C)c1cc(Cn2cccc2/C=C2\CC[C@@H]3[C@H]4CCCN5CCC[C@@H](CN3C2=O)[C@@H]45)cc(C(C)(C)C)c1
SMMC-7721
  pIC50: < 4.40
A549
  pIC50: < 4.40
CNE-2
  pIC50: < 4.40

## Cc1cccc(Cn2cccc2/C=C2\CC[C@@H]3[C@H]4CCCN5CCC[C@@H](CN3C2=O)[C@@H]45)c1
SMMC-7721
  pIC50: 4.51
A549
  pIC50: 4.35
CNE-2
  pIC50: 4.61

## O=C1/C(=C/c2cn(Cc3ccccc3)c3ccccc23)CC[C@@H]2[C@H]3CCCN4CCC[C@@H](CN12)[C@@H]34
SMMC-7721
  pIC50: 4.92
A549
  pIC50: 4.86
CNE-2
  pIC50: 4.97

## Cc1ccc2c(c1)c(/C=C1\CC[C@@H]3[C@H]4CCCN5CCC[C@@H](CN3C1=O)[C@@H]45)cn2Cc1cccc(Cl)c1
SMMC-7721
  pIC50: 5.08
A549
  pIC50: 5.04
CNE-2
  pIC50: 4.93

## CC(C)(C)c1ccc(Cn2ccc3cc(/C=C4\CC[C@@H]5[C@H]6CCCN7CCC[C@@H](CN5C4=O)[C@@H]67)ccc32)cc1
SMMC-7721
  pIC50: 4.97
A549
  pIC50: 4.96
CNE-2
  pIC50: 5.05

## O=C1/C(=C/c2cccn2Cc2ccc(F)cc2)CC[C@@H]2[C@H]3CCCN4CCC[C@@H](CN12)[C@@H]34
SMMC-7721
  pIC50: 4.47
A549
  pIC50: 4.50
CNE-2
  pIC50: 4.58

## O=C1/C(=C/c2cccn2Cc2ccc(Cl)cc2)CC[C@@H]2[C@H]3CCCN4CCC[C@@H](CN12)[C@@H]34
SMMC-7721
  pIC50: 4.67
A549
  pIC50: 4.67
CNE-2
  pIC50: 4.82
